What was measured:
[1] = biological target: P2Y purinoceptor 1 (Meleagris gallopavo, UniProt P49652); assay: Compounds was tested for its ability to stimulate phospholipase C activity at the P2Y purinoceptor 1 in turkey erythrocyte membranes.; assay type: cell membranes
In short: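 Turkey erythrocytes labeled 18–24 h at 37 °C with 2-[3H]myo-inositol in inositol-free DMEM; membranes from hypotonic lysis; PLC assay at pH 7.0 with […] and varying nucleotide concentrations, 5 min at 30 °C; total [3H]inositol phosphates by ion-exchange chromatography; EC50 from four-parameter logistic fit, ≥3 experiments on different membrane preparations, duplicate assays.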

[2] = species on record: Rattus norvegicus; assay: Amplitude of the [Ca++]i Transient evoked by 10 uM ATP, AMP and the compound in NG108-15 Neuroblastoma x Glioma Hybrid cells; assay type: functional
In short: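 NG108-15 cells (passage 24–40) grown on glass coverslips 3–7 days (20–80% confluency), loaded 30 min at 37 °C with 2 μM fura-2/AM in HEPES-buffered saline pH 7.4, superfused at 37 °C; 30-s agonist application at 10 μM; single-cell imaging, alternate 340/380 nm excitation, emission >510 nm; amplitude as Δ F340/F380 ratio, mean ± SEM over n single cells.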

[3] = species on record: Rattus norvegicus; assay: Amplitude of the [Ca++]i Transient evoked by 10 uM ATP, AMP and the compound in rat Astrocytes, expressed as (F340 nm/F380 nm); assay type: functional
In short: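 Primary astrocyte-enriched cultures from newborn Wistar rat whole brain, used on days 6–11 in culture; fura-2/AM (2 μM, 30 min, 37 °C, HEPES-buffered saline pH 7.4) loading; superfusion at 37 °C, 30-s stimulation at 10 μM; single-cell 340/380 nm ratio imaging; maximal Δ F340/F380, mean ± SEM, n = single cells.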

P2Y purinoceptor 1, sequence (P49652 whole entry): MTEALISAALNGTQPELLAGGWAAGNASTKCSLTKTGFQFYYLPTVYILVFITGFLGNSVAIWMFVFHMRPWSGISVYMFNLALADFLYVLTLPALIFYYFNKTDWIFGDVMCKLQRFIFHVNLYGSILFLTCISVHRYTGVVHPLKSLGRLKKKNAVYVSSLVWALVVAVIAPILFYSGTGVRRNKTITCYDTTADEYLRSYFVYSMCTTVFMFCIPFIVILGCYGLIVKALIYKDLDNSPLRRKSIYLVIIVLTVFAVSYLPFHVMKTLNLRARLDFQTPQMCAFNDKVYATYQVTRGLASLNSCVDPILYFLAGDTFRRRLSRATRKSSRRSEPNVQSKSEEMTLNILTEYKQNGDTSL

Compound | EC50 [1] [nM] | Activity [2] | Activity [3]
CCCCNc1nc2c(N)ncnc2n1[C@@H]1O[C@H](COP(=O)(O)OP(=O)(O)OP(=O)(O)O)[C@@H](O)[C@H]1O | 51000 | – | –
CCCCSc1nc2c(N)ncnc2n1[C@@H]1O[C@H](COP(=O)(O)OP(=O)(O)OP(=O)(O)O)[C@@H](O)[C@H]1O | 10000 | – | –
CCCCOc1nc(N)c2ncn([C@@H]3O[C@H](COP(=O)([O-])OP(=O)([O-])OP(=O)([O-])[O-])[C@@H](O)[C@H]3O)c2n1.[Na+].[Na+].[Na+].[Na+] | 88 | 0.06 | 0.63
CCCCOc1nc2c(N)ncnc2n1[C@@H]1O[C@H](COP(=O)(O)OP(=O)(O)OP(=O)(O)O)[C@@H](O)[C@H]1O | 5710 | – | –
CCCCSc1nc(N)c2ncn([C@@H]3O[C@H](COP(=O)([O-])OP(=O)([O-])OP(=O)([O-])[O-])[C@@H](O)[C@H]3O)c2n1.[Na+].[Na+].[Na+].[Na+] | 18 | 0.23 | 0.9
CCCCNc1nc(N)c2ncn([C@@H]3O[C@H](COP(=O)([O-])OP(=O)([O-])OP(=O)([O-])[O-])[C@@H](O)[C@H]3O)c2n1.[Na+].[Na+].[Na+].[Na+] | 39 | 0.05 | 0.89
CCCCSc1nc(N)c2ncn(C3O[C@H](COP(=O)([O-])[O-])[C@@H](O)[C@H]3O)c2n1.[Na+].[Na+] (stereo partly drawn) | – | – | 0.28

From ChEMBL document CHEMBL1132547, “Molecular recognition of modified adenine nucleotides by the P2Y(1)-receptor. 1. A synthetic, biochemical, and NMR approach” (J Med Chem, 1999)
